Data taken from ChEMBL document CHEMBL3259731, “Design, synthesis, and biological evaluation of novel FAK scaffold inhibitors targeting the FAK-VEGFR3 protein-protein interaction” (Eur J Med Chem, 2014).
pKd: −log10 of the molar value. Counter-ions that a name gives are not always drawn. The source made the active and inactive calls. No cut-off for these calls is given here.

Experiments:
MIA PaCa-2 [1] = test: Cytotoxicity against human MIAPaCa2 cells transfected with retroviral expression vector pMSCV-LucSh assessed as growth inhibition at 50 uM after 72 hrs by MTS assay; assay type: functional, cell-based
Outline: (§1)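 Cells seeded at 5000/well, attached overnight, then given 50 µM of each analog for 72 h at 37 °C. MTS reagent added for about 1 h, absorbance read at 570 nm. Viability normalized to DMSO/untreated controls. Three independent experiments, each with 3–5 replicate wells per concentration. Cells kept in DMEM with 10% FBS.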

PANC-1 = test: Cytotoxicity against human PANC1 cells transfected with retroviral expression vector pMSCV-LucSh assessed as growth inhibition at 50 uM after 72 hrs by MTS assay; assay type: functional, cell-based; outline: as §1
[2] = target: T1, Focal adhesion kinase 1/vascular endothelial growth factor receptor 3 (Homo sapiens) (UniProt P35916+Q05397); test: Inhibition of FAK/VEGFR-3 interaction in human MCF7 cells assessed as decrease in VEGFR3 protein level at 10 uM after 24 hrs by immunoprecipitation assay; assay type: cell-based
Outline: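 MCF7-VEGFR3 cells treated with selected analogs for 24 h, then lysed in NP40 buffer. FAK immunoprecipitated with clone 4.47 after preclearing, 2 h antibody binding and overnight incubation with Protein A/G beads at 4 °C. Co-precipitated VEGFR3 and total FAK detected by immunoblot on 7.5% gel.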

[3] = target: RAC-alpha serine/threonine-protein kinase (Homo sapiens) (UniProt P31749); test: Inhibition of AKT1 (unknown origin) at 1 uM by Z'-LYTE assay relative to control
Outline: (§2)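 Z'-LYTE SelectScreen single-point biochemical kinase assay, done by an outside service. Compound at 1 µM with 100 µM ATP in the reaction. Percent inhibition calculated per the Z'-LYTE analysis protocol, as the mean of two independent runs.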

[4] = target: Epidermal growth factor receptor (Homo sapiens) (UniProt P00533); test: Inhibition of EGFR (unknown origin) at 1 uM by Z'-LYTE assay relative to control; outline: as §2
[5] = target: Vascular endothelial growth factor receptor 1 (Homo sapiens) (UniProt P17948); test: Inhibition of FLT1 (unknown origin) at 1 uM by Z'-LYTE assay relative to control; outline: as §2
[6] = target: Vascular endothelial growth factor receptor 3 (Homo sapiens) (UniProt P35916); test: Inhibition of FLT4 (unknown origin) at 1 uM by Z'-LYTE assay relative to control
Outline: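 Z'-LYTE SelectScreen single-point biochemical kinase assay, run as a contracted service. Compound at 1 µM and ATP at 100 µM in the reaction. Percent inhibition calculated per the Z'-LYTE analysis protocol, given as the mean of two independent runs.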

[7] = target: Insulin-like growth factor 1 receptor (Homo sapiens) (UniProt P08069); test: Inhibition of IGF1R (unknown origin) at 1 uM by Z'-LYTE assay relative to control; outline: as §2
[8] = target: Vascular endothelial growth factor receptor 2 (Homo sapiens) (UniProt P35968); test: Inhibition of KDR (unknown origin) at 1 uM by Z'-LYTE assay relative to control; outline: as §2
[9] = target: Platelet-derived growth factor receptor alpha (Homo sapiens) (UniProt P16234); test: Inhibition of PDGFRA (unknown origin) at 1 uM by Z'-LYTE assay relative to control; outline: as §2
Focal adhesion kinase 1 [10] = target: T2, Focal adhesion kinase 1 (Homo sapiens, UniProt Q05397); test: Inhibition of PTK2 (unknown origin) at 1 uM by Z'-LYTE assay relative to control; outline: as §2
[11] = target: Protein-tyrosine kinase 2-beta (Homo sapiens) (UniProt Q14289); test: Inhibition of PTK2B (unknown origin) at 1 uM by Z'-LYTE assay relative to control; outline: as §2
[12] = target: Proto-oncogene tyrosine-protein kinase Src (Homo sapiens) (UniProt P12931); test: Inhibition of SRC (unknown origin) at 1 uM by Z'-LYTE assay relative to control; outline: as §2
Focal adhesion kinase 1 [13] = target: T2, Focal adhesion kinase 1; test: Binding affinity to biotinylated human FAK FAT domain by biolayer interoferometry
Outline: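 Bio-layer interferometry on super streptavidin biosensor tips, pre-wetted in buffer for a baseline before FAT protein immobilization. Association and dissociation measured over 210 s at two small-molecule concentrations. Kon, Koff and Kd derived from the kinetic fits.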
Target sequence in this assay (Q05397 whole entry): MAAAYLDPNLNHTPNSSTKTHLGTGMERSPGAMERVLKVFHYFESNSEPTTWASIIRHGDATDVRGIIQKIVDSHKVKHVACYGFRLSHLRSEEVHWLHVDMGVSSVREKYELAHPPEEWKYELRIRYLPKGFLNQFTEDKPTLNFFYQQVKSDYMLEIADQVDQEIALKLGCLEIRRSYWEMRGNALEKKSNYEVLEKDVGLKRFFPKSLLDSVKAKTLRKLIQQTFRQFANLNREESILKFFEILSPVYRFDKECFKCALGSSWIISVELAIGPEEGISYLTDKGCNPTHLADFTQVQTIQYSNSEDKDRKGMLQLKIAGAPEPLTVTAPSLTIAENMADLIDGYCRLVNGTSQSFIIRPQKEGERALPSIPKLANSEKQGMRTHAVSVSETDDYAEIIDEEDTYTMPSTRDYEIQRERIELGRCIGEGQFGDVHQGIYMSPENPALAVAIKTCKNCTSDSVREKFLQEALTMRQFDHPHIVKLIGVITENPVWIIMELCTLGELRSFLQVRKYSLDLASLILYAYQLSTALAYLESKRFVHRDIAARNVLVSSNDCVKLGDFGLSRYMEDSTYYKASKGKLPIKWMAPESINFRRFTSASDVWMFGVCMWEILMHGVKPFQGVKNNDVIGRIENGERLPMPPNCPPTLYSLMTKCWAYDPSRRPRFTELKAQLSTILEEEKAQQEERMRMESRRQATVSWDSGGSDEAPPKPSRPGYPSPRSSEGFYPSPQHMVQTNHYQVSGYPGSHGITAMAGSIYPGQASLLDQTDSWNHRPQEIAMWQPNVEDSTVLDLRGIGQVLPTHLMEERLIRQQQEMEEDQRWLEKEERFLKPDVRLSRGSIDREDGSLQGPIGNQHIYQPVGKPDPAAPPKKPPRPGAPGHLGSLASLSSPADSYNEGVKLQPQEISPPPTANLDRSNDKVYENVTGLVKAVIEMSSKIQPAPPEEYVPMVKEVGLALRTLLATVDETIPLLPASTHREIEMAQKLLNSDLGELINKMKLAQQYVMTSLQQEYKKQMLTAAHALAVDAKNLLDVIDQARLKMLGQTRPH

MCF7 [14] = test: Cytotoxicity against human MCF7 cells overexpressing VEGFR-3/FAK after 72 hrs by MTS assay; assay type: functional, cell-based
Outline: (§3)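 MTS assay. Cells kept in DMEM with 10% FBS, plated at 5000 cells/well and left to attach overnight, then exposed to compound (screening at 50 µM) for 72 h at 37 °C. MTS reagent added for about 1 h, then absorbance read at 570 nm. Viability normalized to DMSO/untreated controls. Three independent experiments, 3–5 replicate wells per concentration.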

MCF7 [15] = test: Cytotoxicity against human MCF7 cells overexpressing VEGFR-3/FAK assessed as inhibition of colony formation at 10 uM after 14 days by 1,9-dimethyl-methylene blue staining-based assay; assay type: functional, cell-based
Outline: (§4)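 Colony formation. 700 cells/well seeded with compound added immediately, then incubated at 37 °C for 10–14 days (legend: 14 days). Colonies stained for 1 h with 0.25% 1,9-dimethyl-methylene blue in 50% methanol, washed, dried and scanned. Duplicate wells, three independent experiments.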

MIA PaCa-2 [16] = test: Cytotoxicity against human MIAPaCa2 cells transfected with retroviral expression vector pMSCV-LucSh assessed as inhibition of colony formation at 10 uM after 14 days by 1,9-dimethyl-methylene blue staining-based assay; assay type: functional, cell-based
Outline: (§5)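 700 cells/well seeded, and compound added at once at the specified concentrations. Incubated 10–14 days at 37 °C (figure legend gives 14 days). Colonies stained with 0.25% 1,9-dimethyl-methylene blue in 50% methanol for 1 h, washed, dried and scanned. Run in duplicate and repeated three times independently.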

[17] = target: T1, Focal adhesion kinase 1/vascular endothelial growth factor receptor 3 (Homo sapiens); test: Inhibition of FAK/VEGFR-3 interaction in human MIAPaCa2 cells transfected with retroviral expression vector pMSCV-LucSh assessed as decrease in levels of VEGFR3 and phosphorylated tyrosine residues associated with FAK protein after 24 hrs by immunoprecipitation assay; assay type: cell-based; settings: MIA PaCa-2
Outline: (§6)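 Cells treated at increasing doses for 24 h, then lysed in NP40 buffer with inhibitors. 500 or 800 µg lysate precleared, then immunoprecipitated with FAK 4.47 or VEGFR3 9D9, with isotype IgG and no-antibody controls, overnight with Protein A/G beads at 4 °C. Immunoblotted for pan-phosphotyrosine (4G10), total FAK and total VEGFR3. Bands quantified by densitometry.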

[18] = target: T1, Focal adhesion kinase 1/vascular endothelial growth factor receptor 3 (Homo sapiens); test: Inhibition of FAK/VEGFR-3 interaction in human MIAPaCa2 cells transfected with retroviral expression vector pMSCV-LucSh assessed as reduction in VEGFR3 pan-phosphorylated tyrosine level after 24 hrs by immunoprecipitation assay; assay type: cell-based; settings: MIA PaCa-2; outline: as §6
MIA PaCa-2 [19] = test: Induction of apoptosis in human MIAPaCa2 cells transfected with retroviral expression vector pMSCV-LucSh at 70 uM after 24 hrs by CellEvent/TMRM dye-based microscopic analysis; assay type: functional, cell-based
Outline: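 10,000 cells/well plated and adhered overnight, then drug added for 24 h. Stained with 5 µM CellEvent caspase-3/7 dye plus 2.5 µM TMRM in PBS, 30 min at 37 °C in the dark. Imaged by fluorescence microscopy, and bright-green apoptotic nuclei counted in 6–8 fields per condition. Percent apoptosis normalized to control, from three independent experiments, compared by Student t test.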

MIA PaCa-2 [20] = test: Induction of apoptosis in human MIAPaCa2 cells transfected with retroviral expression vector pMSCV-LucSh assessed as increase in caspase-3 cleavage after 24 hrs; assay type: functional, cell-based
Outline: (§7)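 Cells seeded to reach about 80% confluence at 24 h, then drug-treated at increasing doses for 24 h at 37 °C. Lysed in 1% NP40 buffer with protease and phosphatase inhibitors. 30 µg protein run on SDS gel and transferred to PVDF. Immunoblotted overnight at 4 °C with caspase-3 and PARP rabbit polyclonals for cleavage products. ECL detection.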

MIA PaCa-2 [21] = test: Induction of apoptosis in human MIAPaCa2 cells transfected with retroviral expression vector pMSCV-LucSh assessed as increase in PARP cleavage after 24 hrs; assay type: functional, cell-based; outline: as §7
MCF7 [22] = test: Induction of apoptosis in human MCF7 cells overexpressing VEGFR-3/FAK assessed as increase in caspase-3 cleavage after 24 hrs; assay type: functional, cell-based
Outline: (§8)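 MCF7-VEGFR3 cells grown to about 80% confluence, then given compound at the indicated concentrations for 24 h at 37 °C. Lysed in 1% NP40 buffer with phosphatase and protease inhibitors. 30 µg protein run by SDS-PAGE and immunoblotted with caspase-3 and PARP rabbit polyclonal antibodies, detected by ECL.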

MCF7 [23] = test: Induction of apoptosis in human MCF7 cells overexpressing VEGFR-3/FAK assessed as increase in PARP cleavage after 24 hrs; assay type: functional, cell-based; outline: as §8
[24] = target: T1, Focal adhesion kinase 1/vascular endothelial growth factor receptor 3 (Homo sapiens); test: Inhibition of FAK/VEGFR-3 interaction in human MIAPaCa2 cells transfected with retroviral expression vector pMSCV-LucSh assessed as decrease in levels of VEGFR3 and phosphorylated tyrosine residues associated with FAK protein after 24 hrs by densitometric analysis; assay type: cell-based; settings: MIA PaCa-2; outline: as §6
[25] = target: T1, Focal adhesion kinase 1/vascular endothelial growth factor receptor 3 (Homo sapiens); test: Inhibition of FAK/VEGFR-3 interaction in human MIAPaCa2 cells transfected with retroviral expression vector pMSCV-LucSh assessed as reduction in VEGFR3 pan-phosphorylated tyrosine level after 24 hrs by densitometric analysis; assay type: cell-based; settings: MIA PaCa-2; outline: as §6
C8161 = test: Cytotoxicity against human C8161 cells assessed as growth inhibition at 50 uM after 72 hrs by MTS assay; assay type: functional, cell-based; outline: as §3
A-375 = test: Cytotoxicity against human A375 cells assessed as growth inhibition at 50 uM after 72 hrs by MTS assay; assay type: functional, cell-based; outline: as §3
U-87MG ATCC = test: Cytotoxicity against human U87 cells assessed as growth inhibition at 50 uM after 72 hrs by MTS assay; assay type: functional, cell-based; outline: as §3
MDA-MB-231 = test: Cytotoxicity against human MDA-MB-231 cells assessed as growth inhibition at 50 uM after 72 hrs by MTS assay; assay type: functional, cell-based; outline: as §3
MCF7 [26] = test: Cytotoxicity against human MCF7 cells overexpressing VEGFR-3/FAK assessed as inhibition of colony formation at >10 uM after 14 days by 1,9-dimethyl-methylene blue staining-based assay; assay type: functional, cell-based; outline: as §4
MIA PaCa-2 [27] = test: Cytotoxicity against human MIAPaCa2 cells transfected with retroviral expression vector pMSCV-LucSh assessed as inhibition of colony formation at >10 uM after 14 days by 1,9-dimethyl-methylene blue staining-based assay; assay type: functional, cell-based; outline: as §5

T1 sequence (P35916 whole entry, looked up): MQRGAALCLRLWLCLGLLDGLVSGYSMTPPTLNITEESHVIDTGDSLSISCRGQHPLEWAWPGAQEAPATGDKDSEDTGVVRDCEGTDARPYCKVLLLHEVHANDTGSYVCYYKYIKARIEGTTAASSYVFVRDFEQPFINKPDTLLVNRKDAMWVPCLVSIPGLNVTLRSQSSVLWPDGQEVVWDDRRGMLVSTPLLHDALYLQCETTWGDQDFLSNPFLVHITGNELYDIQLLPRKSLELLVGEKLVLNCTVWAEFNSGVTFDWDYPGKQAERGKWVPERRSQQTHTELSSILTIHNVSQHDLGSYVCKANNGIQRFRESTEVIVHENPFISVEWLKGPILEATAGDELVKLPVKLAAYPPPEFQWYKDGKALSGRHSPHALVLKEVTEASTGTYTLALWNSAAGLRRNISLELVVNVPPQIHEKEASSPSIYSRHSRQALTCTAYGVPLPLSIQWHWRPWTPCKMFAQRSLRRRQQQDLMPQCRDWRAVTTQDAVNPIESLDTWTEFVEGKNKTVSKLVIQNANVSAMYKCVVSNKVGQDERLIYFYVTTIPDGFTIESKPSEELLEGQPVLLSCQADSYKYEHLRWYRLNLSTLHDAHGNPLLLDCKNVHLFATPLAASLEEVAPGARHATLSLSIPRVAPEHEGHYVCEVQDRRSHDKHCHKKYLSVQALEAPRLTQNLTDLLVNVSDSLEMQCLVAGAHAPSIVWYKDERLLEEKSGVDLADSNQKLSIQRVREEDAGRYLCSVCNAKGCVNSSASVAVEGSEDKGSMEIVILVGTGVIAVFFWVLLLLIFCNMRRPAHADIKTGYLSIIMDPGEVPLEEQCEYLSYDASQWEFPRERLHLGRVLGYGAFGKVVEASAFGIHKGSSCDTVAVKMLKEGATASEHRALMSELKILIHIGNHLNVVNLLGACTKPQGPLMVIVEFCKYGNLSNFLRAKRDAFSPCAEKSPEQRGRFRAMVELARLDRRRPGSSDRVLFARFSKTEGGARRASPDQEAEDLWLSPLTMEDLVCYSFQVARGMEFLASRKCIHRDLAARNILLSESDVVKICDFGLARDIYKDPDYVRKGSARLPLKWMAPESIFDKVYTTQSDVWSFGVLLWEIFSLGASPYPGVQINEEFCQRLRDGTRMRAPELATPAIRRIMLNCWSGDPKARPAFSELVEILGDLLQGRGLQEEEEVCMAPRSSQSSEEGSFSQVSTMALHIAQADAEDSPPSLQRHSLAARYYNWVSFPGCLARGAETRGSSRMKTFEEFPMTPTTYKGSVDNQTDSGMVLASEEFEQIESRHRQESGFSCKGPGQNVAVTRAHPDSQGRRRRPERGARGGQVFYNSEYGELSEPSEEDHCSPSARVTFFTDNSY
T1 sequence (Q05397 whole entry, looked up): as the sequence (Q05397 whole entry) above
Sequence of Insulin-like growth factor 1 receptor (Homo sapiens) (P08069 31-736 limits assumed): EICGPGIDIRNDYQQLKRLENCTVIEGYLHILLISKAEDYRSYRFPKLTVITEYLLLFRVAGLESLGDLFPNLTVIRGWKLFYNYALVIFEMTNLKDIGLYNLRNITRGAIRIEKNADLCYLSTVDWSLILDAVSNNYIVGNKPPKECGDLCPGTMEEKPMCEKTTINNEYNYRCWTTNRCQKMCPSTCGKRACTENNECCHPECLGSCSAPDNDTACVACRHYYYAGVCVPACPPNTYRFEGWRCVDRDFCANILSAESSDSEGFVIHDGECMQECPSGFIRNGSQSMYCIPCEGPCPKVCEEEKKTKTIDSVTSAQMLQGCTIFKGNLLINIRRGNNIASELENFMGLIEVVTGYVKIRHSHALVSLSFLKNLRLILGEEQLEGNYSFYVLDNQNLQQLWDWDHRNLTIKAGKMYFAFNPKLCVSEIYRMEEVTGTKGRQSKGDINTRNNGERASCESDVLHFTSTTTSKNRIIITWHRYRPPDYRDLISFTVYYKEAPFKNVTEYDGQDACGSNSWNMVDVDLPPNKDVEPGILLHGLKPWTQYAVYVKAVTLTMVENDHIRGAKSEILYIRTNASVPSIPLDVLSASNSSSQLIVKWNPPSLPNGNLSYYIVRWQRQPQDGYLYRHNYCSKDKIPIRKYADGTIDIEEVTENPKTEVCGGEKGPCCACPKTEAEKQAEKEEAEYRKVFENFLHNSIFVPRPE
Sequence of Insulin-like growth factor 1 receptor (Homo sapiens) (P08069 741-1367 limits assumed): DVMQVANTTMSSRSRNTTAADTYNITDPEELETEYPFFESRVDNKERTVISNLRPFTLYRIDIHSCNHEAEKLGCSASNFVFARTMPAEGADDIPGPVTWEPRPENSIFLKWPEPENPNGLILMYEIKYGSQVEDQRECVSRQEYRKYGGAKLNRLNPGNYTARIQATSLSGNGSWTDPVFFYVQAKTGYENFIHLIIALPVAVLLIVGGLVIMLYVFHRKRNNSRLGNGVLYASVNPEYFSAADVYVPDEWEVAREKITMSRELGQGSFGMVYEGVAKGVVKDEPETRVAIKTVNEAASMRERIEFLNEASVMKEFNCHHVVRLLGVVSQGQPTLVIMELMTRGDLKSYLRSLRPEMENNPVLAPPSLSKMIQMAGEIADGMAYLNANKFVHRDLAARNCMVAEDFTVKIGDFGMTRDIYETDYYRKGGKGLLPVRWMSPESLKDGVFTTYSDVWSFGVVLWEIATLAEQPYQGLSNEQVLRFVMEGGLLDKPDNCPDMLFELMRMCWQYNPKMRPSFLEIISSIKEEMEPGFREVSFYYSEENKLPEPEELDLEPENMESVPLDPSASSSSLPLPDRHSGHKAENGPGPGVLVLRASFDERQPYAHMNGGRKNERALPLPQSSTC
Sequence of RAC-alpha serine/threonine-protein kinase (Homo sapiens) (P31749 whole entry): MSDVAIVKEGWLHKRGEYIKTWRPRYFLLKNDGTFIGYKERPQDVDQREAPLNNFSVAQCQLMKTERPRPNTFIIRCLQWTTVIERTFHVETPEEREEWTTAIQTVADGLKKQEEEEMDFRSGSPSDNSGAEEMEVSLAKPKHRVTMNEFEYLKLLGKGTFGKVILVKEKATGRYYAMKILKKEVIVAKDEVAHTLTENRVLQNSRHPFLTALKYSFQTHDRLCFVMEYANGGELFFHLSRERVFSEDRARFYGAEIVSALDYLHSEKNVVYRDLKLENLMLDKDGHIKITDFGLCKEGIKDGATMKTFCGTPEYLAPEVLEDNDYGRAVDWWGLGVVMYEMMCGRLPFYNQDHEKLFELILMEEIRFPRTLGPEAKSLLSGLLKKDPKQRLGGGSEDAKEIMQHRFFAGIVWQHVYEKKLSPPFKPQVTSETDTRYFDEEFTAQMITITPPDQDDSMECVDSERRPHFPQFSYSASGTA
Sequence of Vascular endothelial growth factor receptor 3 (Homo sapiens) (P35916 whole entry): as the sequence (P35916 whole entry, looked up) above
Sequence of Proto-oncogene tyrosine-protein kinase Src (Homo sapiens) (P12931 2-536 limits assumed): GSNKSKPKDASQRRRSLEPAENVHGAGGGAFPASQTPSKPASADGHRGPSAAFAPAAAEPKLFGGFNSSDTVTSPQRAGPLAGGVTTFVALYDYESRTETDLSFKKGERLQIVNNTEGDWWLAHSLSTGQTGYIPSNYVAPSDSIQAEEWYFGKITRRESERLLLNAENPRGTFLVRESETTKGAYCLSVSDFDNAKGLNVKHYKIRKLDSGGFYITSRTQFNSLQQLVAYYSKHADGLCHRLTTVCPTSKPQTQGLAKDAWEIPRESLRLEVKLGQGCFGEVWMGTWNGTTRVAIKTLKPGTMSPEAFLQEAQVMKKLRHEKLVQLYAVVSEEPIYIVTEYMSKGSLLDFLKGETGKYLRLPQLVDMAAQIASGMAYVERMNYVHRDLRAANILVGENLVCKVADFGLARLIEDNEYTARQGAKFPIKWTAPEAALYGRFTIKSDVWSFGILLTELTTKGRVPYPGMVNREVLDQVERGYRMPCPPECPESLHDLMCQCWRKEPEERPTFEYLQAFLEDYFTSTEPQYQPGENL

| SMILES | growth inhibition (GI) (MIA PaCa-2 [1]) | growth inhibition (GI) (PANC-1) | pKd (Focal adhesion kinase 1 [13]) | inhibition [17] | inhibition [18] | inhibition [24] | inhibition [25] | growth inhibition (GI) (C8161) | growth inhibition (GI) (A-375) | growth inhibition (GI) (U-87MG ATCC) | growth inhibition (GI) (MDA-MB-231) | also measured |
| --- | --- | --- | --- | --- | --- | --- | --- | --- | --- | --- | --- | --- |
| CN(C)CCN(Cc1ccc(Cl)cc1)c1ccc2ccccc2n1 | Active | Active | 7.74 | Dose-dependent effect | Dose-dependent effect | Dose-dependent effect | Dose-dependent effect | – | – | – | – | inhibition [2]: Active; inhibition [3]: 7%; inhibition [4]: 4%; inhibition [5]: 1%; inhibition [6]: 4%; inhibition [7]: 11%; inhibition [8]: 14%; inhibition [9]: 8%; inhibition (Focal adhesion kinase 1 [10]): 13%; inhibition [11]: 0%; inhibition [12]: 3%; Activity (MCF7 [14]): Active; inhibition (MCF7 [15]): Active; inhibition (MIA PaCa-2 [16]): Active; Activity (MIA PaCa-2 [19]): Active; Activity (MIA PaCa-2 [20]): Dose-dependent effect; Activity (MIA PaCa-2 [21]): Dose-dependent effect; Activity (MCF7 [22]): Dose-dependent effect; Activity (MCF7 [23]): Dose-dependent effect |
| CCCCCCCCN(CCN(C)C)c1ccccn1 | Active | Active | – | – | – | – | – | Active | Active | Active | Active | – |
| CN(C)CCN(Cc1ccc(Cl)cc1)c1ccccn1 [CHLORPYRAMIN HYDROCHLORIDE] | – | – | 6.24 | Dose-dependent effect | Dose-dependent effect | Dose-dependent effect | Dose-dependent effect | – | – | – | – | inhibition (MCF7 [26]): Active; inhibition (MIA PaCa-2 [27]): Active |
| CCCN(CCN(C)C)c1ccccn1 | inactive | inactive | – | – | – | – | – | inactive | inactive | inactive | inactive | – |
